This is an account of results in ChEMBL document CHEMBL1138839, “Antitumor Agents. 239. Isolation, structure elucidation, total synthesis, and anti-breast cancer activity of neo-tanshinlactone from Salvia miltiorrhiza” (2004).

Assay [1] concerns A-431. As to the kind of experiment: Percent inhibition of human skin cancer A431 cell proliferation. The assay is classed as functional.
Assay [2] relates to MCF7. Kind of assay: Percent inhibition of cell growth in human breast cancer MCF-7 cell line. The assay is classed as functional.
The test system of assay [3] is KB. As to the kind of experiment: Percent inhibition of cell growth in human nasopharyngeal carcinoma KB cell line. The assay is classed as functional.
In another assay the test system is SK-BR-3. Kind of assay: Dose required for reduction in cell growth of estrogen negative human breast cancer SK-BR-3 cell line(ER-). The assay is classed as functional. Conditions: read-out: ED50 (the source's name).
Assay [4] concerns A549. Kind of assay: Percent inhibition of cell growth in human lung cancer A549 cell line. The assay is classed as functional.
For the next assay, the system named is PC-3. Kind of assay: Dose required for reduction in cell growth of human prostate cancer PC-3 cell line. Conditions: read-out: ED50 (the source's name). The assay is classed as functional.
For assay [5], the system named is MCF7. Kind of assay: Dose required for reduction in cell growth of estrogen positive human breast cancer MCF-7 cell line (ER+). The assay is classed as functional. The conditions noted are these: read-out: ED50 (the source's name).
A further assay concerns ZR-75-1. As to the kind of experiment: Dose required for reduction in cell growth of estrogen positive human breast cancer ZR-75-1 cell line (ER+). The assay is classed as functional. Conditions: read-out: ED50 (the source's name).
Assay [6] concerns KB. As to the kind of experiment: Percent inhibition of cell growth in vincristine-resistant human nasopharyngeal carcinoma KB cell line. The assay is classed as functional.
The test system of assay [7] is LNCaP. Kind of assay: Percent inhibition of cell growth in human AR-dependent prostate cancer LN-CaP cell line; value ranges from 28-36. The assay is classed as functional.
Assay [8] relates to A549. Kind of assay: Dose required for reduction in human lung cancer A549 cell proliferation. The assay is classed as functional. Conditions: read-out: ED50 (the source's name). In short, it runs like this:
(§1)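 Freshly trypsinized cells in RPMI-1640 (25 mM HEPES, 0.25% sodium bicarbonate, 10% FBS, 100 μg/mL kanamycin) were seeded at 1500-7500 cells/well and dosed from DMSO-diluted stock. After 3 days they were fixed with cold 50% TCA, stained with 0.4% SRB, and read at 562 nm after dye solubilization. ED50 (50% growth reduction) is the mean of ≥3 independent determinations.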

Assay [9] deals with MCF7. As to the kind of experiment: Dose required for reduction in cell growth of human breast cancer MCF-7 cell line. The conditions noted are these: read-out: ED50 (the source's name). The assay is classed as functional. Summed up:
as §1

The test system of assay [10] is SW-620. Kind of assay: Dose required for reduction in cell growth of human colon cancer SW620 cell line. The assay is classed as functional. The conditions noted are these: read-out: ED50 (the source's name).
For assay [11], the system named is MDA-MB-231. Kind of assay: Dose required for reduction in cell growth of human breast cancer MDA-MB-231 cell line. The assay is classed as functional. Conditions: read-out: ED50 (the source's name). Summed up:
as §1

Assay [12] relates to KB. As to the kind of experiment: Dose required for reduction in cell growth of vincristine-resistant human nasopharyngeal carcinoma KB cell line. The assay is classed as functional. Conditions: read-out: ED50 (the source's name).
Assay [13] relates to MDA-MB-231. As to the kind of experiment: cells. The assay is classed as functional. The conditions noted are these: Homo sapiens, MDA-MB-231, read-out: ED50.
Assay [14] has as its system A-431. Kind of assay: Effective concentration required for 50% reduction in cell growth of human skin cancer A431 cell line. Conditions: read-out: ED50 (the source's name). The assay is classed as functional. Summed up: as §1
Assay [15] deals with LNCaP. As to the kind of experiment: Dose required for reduction in cell growth of human AR-dependent prostate cancer LN-CaP cell line. The assay is classed as functional. The conditions noted are these: read-out: ED50 (the source's name).
The subject of assay [16] is SW-620. Kind of assay: Percent inhibition of cell growth in human colon cancer SW620 cell line. The assay is classed as functional.
For assay [17], the system named is KB. Kind of assay: Dose required for reduction in cell growth of human nasopharyngeal carcinoma KB cell line. The assay is classed as functional. The conditions noted are these: read-out: ED50 (the source's name).
Another assay can be described thus: cells. The assay is classed as functional. The conditions noted are these: Homo sapiens; read-out: ED50 (the source's name).
Assay [18] relates to MDA-MB-231. Kind of assay: Percent inhibition of cell growth in human breast cancer MDA-MB-231 cell line. The assay is classed as functional.
For assay [19], the system named is A-431. As to the kind of experiment: Effective dose for reduction in cell growth of human skin cancer A431 cell line. The conditions noted are these: A-431, read-out: ED50.

Molecules are shown by their SMILES. Values after ≈ are worked out from the molar mass of the structure shown.

For the compound `Cc1cccc2c1ccc1c3occ(C)c3c(=O)oc21`, the Inhibition (usually the change of the read-out against control, counted positive when it falls) is recorded as 35% in the assay on A-431 [1]; 57% with MCF7 [2]; 18% with KB [3]; 10% with A549 [4]; 9% with KB [6]; 36% in the assay on LNCaP [7]. In addition, the Inhibition in the assay on SW-620 [16] is listed as 22%; in the assay on MDA-MB-231 [18], 17%. The EC50 in the assay on SK-BR-3 was 0.2 µg/mL (≈ 0.757 µM); in the assay on PC-3, 10 µg/mL (≈ 37.8 µM); with MCF7 [5], 0.6 µg/mL (≈ 2.27 µM); in the assay on ZR-75-1, 0.3 µg/mL (≈ 1.14 µM); with A549 [8], above 20 µg/mL; in the assay on MCF7 [9] it was below 2.5 µg/mL. The EC50 with SW-620 [10] was above 10 µg/mL; with MDA-MB-231 [11] it was above 20 µg/mL; in the assay with KB [12] it was above 10 µg/mL; in the assay on MDA-MB-231 [13], above 10 µg/mL; with A-431 [14], above 10 µg/mL; with LNCaP [15], above 10 µg/mL. Further, the EC50 in the assay with KB [17] is above 10 µg/mL; in the assay “cells”, 16 µg/mL (≈ 60.5 µM).

Take `C[C@H]1COC2=C1C(=O)C(=O)c1c2ccc2c1CCCC2(C)C` [CRYPTOTANSHINONE]: the EC50 in the assay with MCF7 [9] worked out at 0.41 µg/mL (≈ 1.38 µM); in the assay on MDA-MB-231 [11], 0.16 µg/mL (≈ 0.54 µM).

On to `CC/C(=C(\c1ccccc1)c1ccc(OCCN(C)C)cc1)c1ccccc1.O=C(O)CC(O)(CC(=O)O)C(=O)O` [TAMOXIFEN CITRATE], for which the EC50 was determined as 7 µg/mL in the assay on A-431 [19]; 5 µg/mL in the assay on SK-BR-3; 10 µg/mL in the assay on PC-3; 5 µg/mL in the assay with MCF7 [5]; 5 µg/mL in the assay with ZR-75-1; 4 µg/mL in the assay with SW-620 [10]. Further, the EC50 in the assay on KB [12] is 9 µg/mL; in the assay on MDA-MB-231 [13], above 8 µg/mL; in the assay with LNCaP [15], 6 µg/mL; in the assay on KB [17], 9 µg/mL; in “cells” it was 9 µg/mL.

For the compound `Cc1coc2c1C(=O)C(=O)c1c-2ccc2c1CCCC2(C)C` [TANSHINONE IIA], the EC50 was 0.38 µg/mL (≈ 1.29 µM) with MCF7 [9] and 0.7 µg/mL (≈ 2.38 µM) in the assay with MDA-MB-231 [11].

Consider `Cc1coc2c1C(=O)C(=O)c1c-2ccc2c(C)cccc12` [TANSHINONE I], for which the EC50 came out at 0.82 µg/mL (≈ 2.97 µM) in the assay on MCF7 [9] and 0.75 µg/mL (≈ 2.71 µM) in the assay with MDA-MB-231 [11].
